The subject of experiment [1] is L1210. Nature of the experiment: Inhibition of cell growth against L1210 murine leukemia cells. In kind it is functional, cell-based. As to conditions: Mus musculus.
Experiment [2] can be described thus: Inhibition of cell growth against WI-L2 cells. The class given is functional, cell-based. The following applies: Homo sapiens, WIL2.
For experiment [3], the species on record is Mus musculus. Nature of the experiment: Ratio of Vmax and Km relative to AMT. The method, boiled down:
(§1)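 FPGS was partially purified from mouse liver, and the compounds were run as substrates. Km, Vmax and Vmax/Km came from the kinetic data. Vmax and Vmax/Km are expressed relative to aminopterin run in the same experiment. Each compound was tested in 2–3 experiments on different days.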

Experiment [4] has as its system L1210. In words: Compound was measured for growth inhibition of L1210 cells in standard medium. In kind it is functional, cell-based. As to conditions: Mus musculus.
In experiment [5] the test system is L1210. Nature of the experiment: Compound was measured for growth inhibition of L1210 cells in the presence of thymidine plus hypoxanthine. The following applies: Mus musculus. The class given is functional, cell-based. In outline: (§2)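 Reversal test of an antifolate effect on L1210 cell growth in culture. The drug is given alongside one of three supplements: thymidine alone at 10 μM, hypoxanthine alone at 100 μM, or thymidine 10 μM plus hypoxanthine 100 μM together.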

Experiment [6] concerns L1210. In words: Compound was measured for growth inhibition of L1210 cells in the presence of thymidine. As to conditions: Mus musculus. The class given is functional, cell-based. The method, boiled down: as §2
For experiment [7], the target named is T1, Dihydrofolate reductase (Homo sapiens, UniProt P00374).
T1 sequence (P00374 whole entry): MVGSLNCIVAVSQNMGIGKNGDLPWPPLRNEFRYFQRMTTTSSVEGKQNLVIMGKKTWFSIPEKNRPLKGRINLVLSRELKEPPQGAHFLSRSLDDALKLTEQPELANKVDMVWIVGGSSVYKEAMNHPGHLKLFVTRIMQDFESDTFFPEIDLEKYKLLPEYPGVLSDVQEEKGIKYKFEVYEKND
In words: Compound was tested for its inhibitory activity against dihydrofolate reductase (DHFR), isolated from MTX-resistant WI-L2 cells. The class given is cell-based.

The species entered for experiment [8] is Mus musculus. Nature of the experiment: Kinetic constant of compound was derived from purified Folyl-polyglutamate synthase from mouse liver. The method, boiled down: as §1
Experiment [9] is filed under the species Mus musculus. In words: Vmax of compound was derived from purified Folyl-polyglutamate synthase from mouse liver. In outline:
as §1

In experiment [10] the test system is L1210. In words: Compound was measured for growth inhibition of L1210 cells in the presence of hypoxanthine. As to conditions: Mus musculus. The class given is functional, cell-based. The method, boiled down: as §2

A value given as a limit tells only on which side of the number the result lay.

Consider `CN(Cc1cnc2nc(N)nc(N)c2n1)c1ccc(C(=O)N[C@@H](CCC(=O)O)C(=O)O)cc1` [METHOTREXATE], for which the IC50 turned out to be 9 nM in [1] and 13 nM in experiment [2].

Regarding `Cc1nc(N)c2nc(CNc3ccc(C(=O)NC(CCC(=O)O)C(=O)O)cc3)cnc2n1` (centres undefined), the Ratio in [3] was 0.6. In addition, the 50% inhibitory concentration (IC50) in [4] was 42 nM; in experiment [5], > 100000 nM; in experiment [6], 130 nM; in experiment [1] it was 42 nM; in experiment [7] it was > 50000 nM; in experiment [10] it was 160 nM. The midpoint of inhibition in experiment [2], the IC50, lay at 28 nM. Also, in experiment [8], the Michaelis constant (Km) is 31.7 µM. Further, in experiment [9], the Vmax came to 0.77.

For the compound `Nc1ncnc2ncc(CNc3ccc(C(=O)NC(CCC(=O)O)C(=O)O)cc3)nc12` (centres undefined), in experiment [3], the Ratio is 0.74. Moreover, the 50% inhibitory concentration (IC50) was 82 nM in experiment [4]; > 100000 nM in experiment [5]; 160 nM in [6]; 82 nM in [1]; 260 nM in experiment [10]; 81 nM in experiment [2]. In addition, in experiment [8], the Km was found to be 26.4 µM. In addition, the Vmax in experiment [9] came to 0.87.

For `Nc1nc(N)c2nc(CNc3ccc(C(=O)N[C@@H](CCC(=O)O)C(=O)O)cc3)cnc2n1`, the Ratio in experiment [3] was determined as 1. The Km in [8] was 22.8 µM. Further, the Vmax in experiment [9] stood at 1.

The record behind these values is ChEMBL document CHEMBL1124406 (J Med Chem, 1989).
